The test system of assay [1] is HepG2. As to the kind of experiment: Cytotoxicity against human HepG2 cells assessed as inhibition of proliferation incubated for 72 hrs by MTT assay. Type of assay: functional, cell-based. Conditions: HepG2, 72 h. An outline of the steps: (§1)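 Cells plated at 3×10³/well, grown overnight in DMEM + 10% FBS, then exposed to compounds (DMSO stocks; 0.1% DMSO negative control) for 72 h at 37 °C. MTT (5 mg/mL in PBS, added at 10%) for 4 h, formazan dissolved in DMSO, A570 read. Inhibition = (Ac−As)/(Ac−Ab)×100; IC50 by calculator; ≥3 independent repeats.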
For orientation: Formazan colour is commonly taken as a measure of viable cells.

Assay [2] has as its system U-251. Kind of assay: Cytotoxicity against human U251 cells assessed as inhibition of proliferation incubated for 72 hrs by MTT assay. Type of assay: functional, cell-based. Conditions: U-251, 72 h. An outline of the steps: as §1
The subject of assay [3] is HepG2. Kind of assay: Cytotoxicity against human HepG2 cells assessed as inhibition rate at 2.5 uM incubated for 72 hrs by MTT assay relative to control. Type of assay: functional. In outline: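 HepG2 exposed to each compound at 2.5 µM-range single concentration for 72 h at 37 °C after overnight attachment in DMEM + 10% FBS; 0.1% DMSO control. MTT 4 h, DMSO solubilisation, A570; inhibition rate = (Ac−As)/(Ac−Ab)×100.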

Assay [4] relates to Bel-7402. As to the kind of experiment: Cytotoxicity against human Bel-7402 cells assessed as inhibition of proliferation incubated for 72 hrs by MTT assay. Conditions: Bel-7402, 72 h. It counts as functional, cell-based. An outline of the steps:
as §1

The subject of assay [5] is A549. As to the kind of experiment: Cytotoxicity against human A549 cells assessed as inhibition of proliferation incubated for 72 hrs by MTT assay. Conditions: A549, 72 h. It counts as functional, cell-based. In outline: as §1

Structures can show the parent of a compound that is named as a salt.

As to `CCOc1nc(C(=O)c2cc(OC)c(OC)c(OC)c2)nc2ccccc12`, the IC50 (in general, the concentration needed to halve the response being measured) was 15.6 µM in assay [1], 10.6 µM in assay [2], 8.29 µM in assay [4] and greater than 100 µM in assay [5]. Besides, the inhibition (in general, the relative decrease from the control value, in per cent) at 2.5 µM in assay [3] is 32%.

As to `COc1ccc(C(=O)c2nc3ccccc3c(=O)[nH]2)cc1`, in assay [1], the IC50 was greater than 50 µM.

Turning to `COc1cc(C(=O)c2nc3cc(Br)ccc3c(=O)[nH]2)cc(OC)c1OC`, the half-inhibitory concentration (IC50) in assay [1] was 7.45 µM; in assay [2], greater than 100 µM; in assay [4] it was 4.91 µM; in assay [5] it was 7.27 µM. Besides, in assay [3], the inhibition at 2.5 µM was 17.6%.

On to `COc1cc(C(=O)c2nc3ccccc3c(=O)n2Cc2nnc(-c3ccc(Cl)cc3)o2)cc(OC)c1OC`, for which the inhibition at 2.5 µM in assay [3] came to 2.3%.

On to `COc1cc(C(=O)c2nc3cc(F)c(F)cc3c(=O)[nH]2)cc(OC)c1OC`, for which the inhibition at 2.5 µM in assay [3] came to 1.2%.

With `O=C(c1ccc(C(F)(F)F)cc1)c1nc2ccccc2c(=O)[nH]1`, in assay [1], the IC50 was greater than 50 µM.

In the case of `COc1cc(C(=O)c2nc3ccc([N+](=O)[O-])cc3c(=O)[nH]2)cc(OC)c1OC`, the inhibition at 2.5 µM in assay [3] is 8.8%.

As for `COc1cc(C(=O)c2nc3cccc(Br)c3c(=O)[nH]2)cc(OC)c1OC`, in assay [3], the inhibition at 2.5 µM worked out at 5.1%.

Turning to `COc1cc2nc(C(=O)c3cc(OC)c(OC)c(OC)c3)[nH]c(=O)c2cc1OC`, the inhibition at 2.5 µM in assay [3] came out at 5.1%.

Turning to `COc1cc(C(=O)c2nc3c(Cl)cccc3c(=O)[nH]2)cc(OC)c1OC`, in assay [3], the inhibition at 2.5 µM turned out to be 9.2%.

Turning to `COc1ccc2nc(C(=O)c3cc(OC)c(OC)c(OC)c3)[nH]c(=O)c2c1`, the inhibition at 2.5 µM in assay [3] is 4.2%.

On to `O=C(c1ccc(F)cc1)c1nc2ccccc2c(=O)[nH]1`, for which the IC50 in assay [1] was greater than 50 µM.

As for `COc1cc(C(=O)c2nc3cccc(OC)c3c(=O)[nH]2)cc(OC)c1OC`, the IC50 is 9.15 µM in assay [1], 19.2 µM in assay [2], 7.1 µM in assay [4] and 15.4 µM in assay [5]. Besides, the inhibition at 2.5 µM in assay [3] was 10.2%.

As to `COc1cc(C(=O)c2nc(OC(C)C)c3ccccc3n2)cc(OC)c1OC`, the IC50 was 7.45 µM in assay [1], greater than 100 µM in assay [2], 4.91 µM in assay [4] and 7.27 µM in assay [5]. For the same molecule, the inhibition at 2.5 µM in assay [3] is 10.8%.

For the molecule `COc1cc(C(=O)c2nc3c(F)cccc3c(=O)[nH]2)cc(OC)c1OC`, the inhibition at 2.5 µM in assay [3] was found to be 6.8%.

For `COc1ccc2c(=O)[nH]c(C(=O)c3cc(OC)c(OC)c(OC)c3)nc2c1`, the IC50 in assay [1] amounted to 10.6 µM; in assay [2], 13.7 µM; in assay [4], 4.13 µM; in assay [5], 12.7 µM. In addition, the inhibition at 2.5 µM in assay [3] came out at 43.4%.

For the molecule `COc1cc(C(=O)c2nc3cccc(F)c3c(=O)[nH]2)cc(OC)c1OC`, the inhibition at 2.5 µM in assay [3] worked out at 9.4%.

Consider `COc1cc(C(=O)c2nc3cc(Cl)ccc3c(=O)[nH]2)cc(OC)c1OC`, for which the inhibition at 2.5 µM in assay [3] was 8.2%.

With `COc1cccc2c1C(=O)c1c(O)c3c(c(O)c1C2=O)C[C@@](O)(C(=O)CO)C[C@@H]3O[C@H]1C[C@H](N)[C@H](O)[C@H](C)O1` [DOXORUBICIN HYDROCHLORIDE], the IC50 in assay [1] worked out at 2.21 µM; in assay [2], 0.157 µM; in assay [4] it was 1.28 µM.

For the molecule `O=C(c1nc2ccccc2c(=O)[nH]1)c1ccccc1C(F)(F)F`, the IC50 in assay [1] is greater than 50 µM.

In the case of `COc1cc(C(=O)c2nc3ccc(Cl)cc3c(=O)[nH]2)cc(OC)c1OC`, the inhibition at 2.5 µM in assay [3] was found to be 3.4%.

For the molecule `COc1cc(C(=O)c2nc3cc(F)ccc3c(=O)[nH]2)cc(OC)c1OC`, the inhibition at 2.5 µM in assay [3] amounted to 9.7%.

For `O=C(c1ccc(O)cc1)c1nc2ccccc2c(=O)[nH]1` [PENIPANOID C], the IC50 in assay [1] was greater than 50 µM.

For `C#CCn1c(C(=O)c2cc(OC)c(OC)c(OC)c2)nc2ccccc2c1=O`, the IC50 in assay [1] is 4.97 µM; in assay [2], 12.8 µM; in assay [4], 5.4 µM; in assay [5] it was 7.66 µM. The inhibition at 2.5 µM in assay [3] was 54.7%.

For the molecule `O=C(c1ccc(Cl)cc1)c1nc2ccccc2c(=O)[nH]1`, the half-maximal inhibitory concentration (IC50) in assay [1] is greater than 50 µM.

As for `COc1cc(C(=O)c2nc3c(OC)cccc3c(=O)[nH]2)cc(OC)c1OC`, the inhibition at 2.5 µM in assay [3] amounted to 8.1%.

Turning to `O=C(c1ccc(OC(F)(F)F)cc1)c1nc2ccccc2c(=O)[nH]1`, the IC50 in assay [1] was greater than 50 µM.

On to `COc1cc(C(=O)c2nc3ccccc3c(=O)n2Cc2nnc(-c3ccc(C)cc3)o2)cc(OC)c1OC`, for which the IC50 in assay [1] stood at 10.5 µM; in assay [2], 27 µM; in assay [4], 8.88 µM; in assay [5] it was 47.1 µM. Moreover, the inhibition at 2.5 µM in assay [3] is 12.6%.

As to `COc1cc(C(=O)c2nc3cccc(Cl)c3c(=O)[nH]2)cc(OC)c1OC`, the inhibition at 2.5 µM in assay [3] was found to be 3.7%.

For the molecule `COc1ccccc1C(=O)c1nc2ccccc2c(=O)[nH]1`, in assay [1], the IC50 is greater than 50 µM.

Regarding `COc1cc(C(=O)c2nc3c(Br)cccc3c(=O)[nH]2)cc(OC)c1OC`, the inhibition at 2.5 µM in assay [3] was found to be 1.3%.

Take `C=CCn1c(C(=O)c2cc(OC)c(OC)c(OC)c2)nc2ccccc2c1=O`: the IC50 in assay [1] was 14.1 µM; in assay [2] it was 13 µM; in assay [4] it was 10.7 µM; in assay [5], 10.5 µM. The inhibition at 2.5 µM in assay [3] turned out to be 21%.

Turning to `COc1cc(C(=O)c2nc(Cl)c3ccccc3n2)cc(OC)c1OC`, the IC50 in assay [1] was 10.9 µM; in assay [2] it was greater than 100 µM; in assay [4] it was 6.88 µM; in assay [5], 7.09 µM. For the same molecule, the inhibition at 2.5 µM in assay [3] is 18.4%.

As to `COc1cc(C(=O)c2nc3cc([N+](=O)[O-])ccc3c(=O)[nH]2)cc(OC)c1OC`, the inhibition at 2.5 µM in assay [3] turned out to be 6.9%.

`COc1cc(C(=O)c2nc3ccc(F)cc3c(=O)[nH]2)cc(OC)c1OC`: the inhibition at 2.5 µM in assay [3] amounted to 5.1%.

`COc1cc(C(=O)c2nc3ccccc3c(=O)n2Cc2nnc(-c3ccc(F)cc3)o2)cc(OC)c1OC`: the IC50 in assay [1] stood at 7.07 µM; in assay [2], 27.5 µM; in assay [4] it was 4.86 µM; in assay [5], 7.66 µM. The inhibition at 2.5 µM in assay [3] is 26.3%.

On to `COc1cc(C(=O)c2nc3ccccc3c(=O)n2C)cc(OC)c1OC`, for which the IC50 in assay [1] was 8.19 µM; in assay [2], greater than 100 µM; in assay [4] it was 6.34 µM; in assay [5], 20.3 µM. For the same molecule, the inhibition at 2.5 µM in assay [3] stood at 17.4%.

For the molecule `COc1cc(C(=O)c2nc3ccccc3c(=O)n2Cc2nnc(-c3ccco3)o2)cc(OC)c1OC`, the IC50 in assay [1] was 7.51 µM; in assay [2] it was 15.9 µM; in assay [4] it was 8.15 µM; in assay [5], 4.62 µM. Moreover, the inhibition at 2.5 µM in assay [3] is 34.4%.

As to `COc1cc(C(=O)c2nc3ccc(Br)cc3c(=O)[nH]2)cc(OC)c1OC`, in assay [3], the inhibition at 2.5 µM turned out to be 3.4%.

As for `O=C(c1nc2ccccc2c(=O)[nH]1)c1ccccc1OC(F)(F)F`, in assay [1], the IC50 is greater than 50 µM.

Values taken from ChEMBL document CHEMBL4842335, “Discovery of penipanoid C-inspired 2-(3,4,5-trimethoxybenzoyl)quinazolin-4(3H)-one derivatives as potential anticancer agents by inhibiting cell proliferation and inducing apoptosis in hepatocellular carcinoma cells” (Eur J Med Chem, 2021).
